Data reported in ChEMBL document CHEMBL2346587, “Design, synthesis, and evaluation of a water-soluble antofine analogue with high antiproliferative and antitumor activity” (Bioorg Med Chem, 2013).
Calls of active or inactive are those of the source. The calls are words filed in the database; no cut-off is given here.

What was measured:
[1] = target: ATP-dependent translocase ABCB1 (Homo sapiens, UniProt P08183); experiment: Inhibition of P-gp activity in human paclitaxel-resistant A549 cells potentiation of 5 uM paclitaxel-induced cytotoxicity at 0.1 uM by SRB assay; type: cell-based; conditions: a549, 0.1 µM
Summary of the method: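 A549-Pa cells plated at 5 × 10^4 cells/well and co-treated for 48 h with the compound (0–200 nM) plus paclitaxel or gefitinib; growth inhibition by SRB assay. Combination index computed at the 50% inhibition level as CI = D1/(Dx)1 + D2/(Dx)2, comparing combined versus single-agent concentrations.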

[2] = Inhibition of Wnt signaling in human A549 cells assessed as inhibition of […] expression after 24 hrs by Western blot analysis; type: cell-based
Summary of the method: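 A549 cells were seeded at 3 × 10^5 per 60 mm dish, grown 24 h, then given graded compound concentrations for 24 h. Lysis was in boiling SDS buffer, with BCA protein assay. 25–50 µg per lane was run on 8–15% SDS-PAGE and blotted to PVDF. Primary antibodies (1:1000–1:2000) went on overnight at 4 °C, then secondary and ECL read-out.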

[3] = test system: A549; experiment: Cell cycle arrest in human A549 cells assessed as accumulation at S phase at 50 nM after 24 hrs by flow cytometry (reference value: 13.38 %); type: functional
[4] = test system: A549; experiment: Inhibition of MDR-1 gene expression in human paclitaxel-resistant A549 cells at 50 to 200 nM after 48 hrs by RT-PCR analysis; type: functional, cell-based
Summary of the method: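 A549-Pa cells (1 × 10^5 per 100 mm dish) exposed for 48 h; RNA isolated with TRI reagent, 1 µg reverse-transcribed with AMV RT and oligo(dT)15. MDR-1 amplified with specific primers: 94 °C 4 min; 35 cycles of 94 °C 30 s, 55 °C 30 s, 72 °C 30 s; 72 °C 5 min. Products resolved on 2% agarose, SYBR Safe stained.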

[5] = test system: HCT-116; experiment: Cytotoxicity against human HCT116 cells after 72 hrs by SRB assay; type: functional, cell-based; conditions: HCT-116, 72 h
Summary of the method: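 SRB growth assay: 5 × 10^3 cells/well exposed to a concentration series for 72 h; fixed in 10% TCA 30 min at 4 °C, stained with 0.4% SRB in 1% acetic acid 30 min, dye dissolved in 10 mM Tris pH 10.0, absorbance at 515 nm. Viability relative to vehicle control; IC50 by non-linear regression; at least three experiments. A549-Pa is a paclitaxel-resistant A549 subline.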

[6] = test system: A549; experiment: Cell cycle arrest in human A549 cells assessed as accumulation at sub-G1 phase at 50 nM after 24 hrs by flow cytometry (reference value: 1.40 %); type: functional
[7] = test system: A549; experiment: Inhibition of AKT phosphorylation at T308 residue in human A549 cells at 50 to 400 nM after 24 hrs by Western blot analysis; type: cell-based
Summary of the method: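 A549 cells plated at 3 × 10^5 per 60 mm dish, grown 24 h, then exposed to a concentration series for 24 h. Lysed in boiling SDS sample buffer with NaF and orthovanadate; protein by BCA; 25–50 µg run on 8–15% SDS-PAGE, transferred to PVDF, blocked in 5% milk/PBST, primary antibodies overnight at 4 °C, secondary 1–2 h, ECL detection.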

ATP-dependent translocase ABCB1, sequence (P08183 whole entry): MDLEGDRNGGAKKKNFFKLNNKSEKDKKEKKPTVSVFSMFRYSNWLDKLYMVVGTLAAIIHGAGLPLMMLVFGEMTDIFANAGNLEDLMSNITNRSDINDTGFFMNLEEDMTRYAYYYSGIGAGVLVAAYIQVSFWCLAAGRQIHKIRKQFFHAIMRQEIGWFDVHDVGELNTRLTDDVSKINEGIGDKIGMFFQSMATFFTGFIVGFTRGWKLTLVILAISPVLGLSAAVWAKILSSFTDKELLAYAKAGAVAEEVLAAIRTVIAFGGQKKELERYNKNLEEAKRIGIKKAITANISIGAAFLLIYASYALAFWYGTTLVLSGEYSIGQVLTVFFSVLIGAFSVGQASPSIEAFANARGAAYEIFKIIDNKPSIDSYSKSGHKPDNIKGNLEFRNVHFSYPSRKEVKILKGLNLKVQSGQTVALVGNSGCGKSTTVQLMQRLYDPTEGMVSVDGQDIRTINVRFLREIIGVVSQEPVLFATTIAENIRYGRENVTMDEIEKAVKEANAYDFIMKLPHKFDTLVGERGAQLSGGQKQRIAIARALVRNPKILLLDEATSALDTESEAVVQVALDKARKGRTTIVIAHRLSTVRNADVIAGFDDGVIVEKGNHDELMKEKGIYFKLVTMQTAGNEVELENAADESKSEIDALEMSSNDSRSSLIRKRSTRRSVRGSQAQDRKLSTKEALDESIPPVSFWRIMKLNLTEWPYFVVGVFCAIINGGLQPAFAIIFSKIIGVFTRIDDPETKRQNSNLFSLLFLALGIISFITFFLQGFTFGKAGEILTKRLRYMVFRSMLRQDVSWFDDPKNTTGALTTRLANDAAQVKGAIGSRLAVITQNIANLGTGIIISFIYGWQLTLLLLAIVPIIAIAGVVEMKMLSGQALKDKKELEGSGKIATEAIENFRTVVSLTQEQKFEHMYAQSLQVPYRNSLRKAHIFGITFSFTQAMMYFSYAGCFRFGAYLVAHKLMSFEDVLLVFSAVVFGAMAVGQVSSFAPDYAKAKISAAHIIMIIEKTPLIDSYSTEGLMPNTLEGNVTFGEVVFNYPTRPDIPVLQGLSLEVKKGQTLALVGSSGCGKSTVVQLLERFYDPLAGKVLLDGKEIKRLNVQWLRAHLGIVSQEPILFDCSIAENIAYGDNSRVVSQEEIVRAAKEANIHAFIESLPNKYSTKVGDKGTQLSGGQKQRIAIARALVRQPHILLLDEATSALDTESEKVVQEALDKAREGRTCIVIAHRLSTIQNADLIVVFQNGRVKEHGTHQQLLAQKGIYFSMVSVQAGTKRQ

Structure (SMILES): COc1ccc2c3c(c4cc(OC)c(OC)cc4c2c1)C[C@@]1(CO)CCCN1C3
- fractional inhibitory concentration index (FICI) [1]: 0.391
- inhibition [2]: Dose-dependent effect
- Activity [3]: 12.08%
- inhibition [4]: Active
- IC50 [5]: 60 nM
- Activity [6]: 1.13%
- inhibition [7]: Active
